According to ChEMBL document CHEMBL1124799, “1,4-bis(3-oxo-2,3-dihydropyridazin-6-yl)benzene analogues: potent phosphodiesterase inhibitors and inodilators” (1990):

Legend:
Felis catus [1] = test: The dose required to cause 50% increase in the contractility and inotropic activity as dLVP/dt(max) in anesthetized cat; type: functional
In short: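 Pentobarbitone-anesthetized cats (60 mg/kg ip), given pempidine 5 mg/kg and then propranolol 1 mg/kg iv plus 3–4 mg/kg sc. Cats responding to isoprenaline 0.01–0.1 μg/kg iv with less than a 100% contractility rise were rejected. Test compound given as an iv bolus, with dLVP/dt(max) as the read-out. ED50 is the dose giving a 50% rise over control, from dose-response curves, mean of ≥2 experiments. Duration was scored by the time for dLVP/dt to return to control.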

Felis catus [2] = test: ED15 is the dose producing 15% decrease in autoperfused hindquarters perfusion pressure in anesthetized cat; type: functional
In short: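 Anesthetized cats (either sex, 1.9–2.5 kg; pentobarbitone 60 mg/kg ip), ganglion-blocked with pempidine 5 mg/kg, then β-blocked with propranolol 1 mg/kg iv plus 3–4 mg/kg sc, heparinized 500 units/kg iv. Hindquarters autoperfused via the descending aorta. Test compound given as an iv bolus. ED15 taken as the dose lowering perfusion pressure by 15%, from dose-response curves, mean of ≥2 experiments.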

[3] = test system: Phosphodiesterase 3 (Felis catus); test: Inhibition of phosphodiesterase 3 enzyme activity by 50%
[4] = test system: Phosphodiesterase 3 (Felis catus); test: Inhibition of Phosphodiesterase 3

| IC50 [3] | IC50 [4] | SMILES | ED50 (Felis catus [1]) | ED15 (Felis catus [2]) |
| --- | --- | --- | --- | --- |
| 7.13 µM | – | CC(=O)Nc1ccc(C2=NNC(=O)CC2)cc1 | 0.19 µmol/kg | 0.2 µM/kg |
| 6.38 µM | – | CC(=O)Nc1ccc(-c2ccc(O)nn2)cc1 | – | – |
| 22.8 µM | – | Nc1ccc(-c2ccc(O)nn2)cc1 | – | – |
| 37.5 µM | – | Cc1cc(O)nnc1-c1ccc(-c2nnc(O)cc2C)cc1 | – | – |
| 0.49 µM | – | Oc1ccc(-c2ccc(-c3ccc(O)nn3)s2)nn1 | 0.73 µmol/kg | 0.38 µM/kg |
| 0.07 µM | – | CC1CC(=O)NN=C1c1ccc(-c2ccc(O)nn2)cc1 (configuration not stated) | 0.02 µmol/kg | 0.01 µM/kg |
| 0.11 µM | – | CC1CC(=O)NN=C1c1ccc(C2=NNC(=O)CC2C)cc1 (configuration not stated) | 0.06 µmol/kg | 0.04 µM/kg |

The remaining lines, values behind:

| SMILES | IC50 [3] | IC50 [4] | ED50 (Felis catus [1]) | ED15 (Felis catus [2]) |
| --- | --- | --- | --- | --- |
| Oc1ccc(-c2ccc(-c3ccc(O)nn3)cc2)nn1 | 0.33 µM | – | 0.04 µmol/kg | 0.06 µM/kg |
| CC(=O)Nc1ccc(C2=NNC(=O)CC2C)cc1 (configuration not stated) | – | – | 0.03 µmol/kg | 0.08 µM/kg |
| CC1SC(=O)NN=C1c1ccc(C2=NNC(=O)SC2C)cc1 (configuration not stated) | – | 0.08 µM | 0.13 µmol/kg | 0.09 µM/kg |
| O=C1CCC(c2ccc(-n3ccnc3)cc2)=NN1 [IMAZODAN] | – | – | 0.64 µmol/kg | 0.42 µM/kg |
| CC1CC(=O)NN=C1c1ccc(N)cc1 (configuration not stated) | 37 µM | – | 1.7 µmol/kg | 0.5 µM/kg |
| Oc1ccc(-c2ccc(-c3ccc(-c4ccc(O)nn4)cc3)cc2)nn1 | > 100 µM | – | – | – |
| Oc1ccc(-c2cccc(-c3ccc(O)nn3)c2)nn1 | 3.9 µM | – | – | 3.23 µM/kg |
| O=C1CCC(c2ccc(C3=NNC(=O)CC3)cc2)=NN1 | 0.64 µM | – | 0.55 µmol/kg | 0.12 µM/kg |
| CC1CC(O)=NN=C1c1ccc(-n2ccnc2)cc1 (configuration not stated) [CI-930] | – | – | 0.18 µmol/kg | 0.09 µM/kg |
| Nc1ccc(C2=NNC(=O)CC2)cc1 | 61.7 µM | – | 4.43 µmol/kg | 1.4 µM/kg |
| CC1CC(=O)NN=C1c1ccc(C(N)=O)cc1 (configuration not stated) | 2.23 µM | – | 0.07 µmol/kg | 0.1 µM/kg |
